The values that follow come from ChEMBL document CHEMBL2034851, “Synthesis and antiviral evaluation of C5-substituted-(1,3-diyne)-2'-deoxyuridines” (Eur J Med Chem, 2012).

The subject of data set [1] is Human betaherpesvirus 5. The experiment in a line: Antiviral activity against Human cytomegalovirus AD169 infected in HEL cells assessed as reduction in virus-induced cytopathicity. The data set is classed as functional, organism-based. As to conditions: Human betaherpesvirus 5, AD169, HEL. The gist of the method: (§1)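 Confluent HEL cell monolayers in microtiter plates were inoculated with 100 CCID50 of virus or 20 PFU. After 1–2 h adsorption, residual virus was removed. Cultures were then incubated with graded compound concentrations. Cytopathicity was read once it was complete in untreated infected controls. EC50 is the concentration giving 50% reduction of virus-induced cytopathicity or plaque formation.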
Background: Damage to the host cells serves as the signal in cytopathic effect assays.

A short description of data set [2]: Cytostatic against human HEL cells assessed as reduction in cell growth after 3 days by coulter counter. It is filed as cell-based. The gist of the method:
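HEL cells were seeded at 5 × 10³ cells/well and grown for 24 h. Medium with varying compound concentrations was then added and plates were incubated 3 days at 37 °C. Cells were counted with a Coulter counter. CC50 is the concentration reducing cell proliferation by 50% versus untreated controls.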

The test system of data set [3] is Human alphaherpesvirus 3. Nature of the data set: Antiviral activity against thymidine kinase-positive Varicella-zoster virus YS infected in HEL cells assessed as reduction in virus-induced cytopathicity. The data set is classed as functional, organism-based. The settings on record: Human alphaherpesvirus 3, YS. The method in brief: (§2)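 Confluent HEL cell monolayers in 96-well plates were inoculated with 100 CCID50 or 20 PFU of virus and left 1–2 h for adsorption. Residual virus was removed and cells were incubated with serial compound dilutions. Read-out was taken once cytopathicity was complete in untreated infected controls. EC50 is the concentration giving 50% reduction of virus-induced cytopathicity or plaque formation.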

For data set [4], the system named is Human betaherpesvirus 5. Nature of the data set: Antiviral activity against Human cytomegalovirus Davis infected in HEL cells assessed as reduction in virus-induced cytopathicity. It is filed as functional, organism-based. As to conditions: Human betaherpesvirus 5, Davis. The method in brief: as §1
Data set [5] deals with Human alphaherpesvirus 3. The experiment in a line: Antiviral activity against thymidine kinase-deficient Varicella-zoster virus 07/1 infected in HEL cells assessed as reduction in virus-induced cytopathicity. The data set is classed as functional, organism-based. As to conditions: Human alphaherpesvirus 3, 07/1, HEL. The method in brief:
as §2

Data set [6] deals with Human alphaherpesvirus 3. Nature of the data set: Antiviral activity against thymidine kinase-positive Varicella-zoster virus OKA infected in HEL cells assessed as reduction in virus-induced cytopathicity. It is filed as functional, cell-based. As to conditions: Human alphaherpesvirus 3, strain Oka vaccine. The gist of the method:
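Confluent HEL cell monolayers in 96-well plates were inoculated with 100 CCID50 or 20 PFU of virus and left 1–2 h for adsorption. Residual virus was removed and cells were incubated with serial compound dilutions. Read-out was taken once cytopathicity was complete in untreated infected controls.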

Data set [7] in a line: Lipophilicity, log P of the compound. The settings on record: octanol/water. The data set is classed as physicochemical.
Data set [8] is described as follows: Cytotoxicity against human HEL cells assessed as change in cell morphology by microscopic analysis. The data set is classed as cell-based. The gist of the method:
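MCC is the compound concentration producing a microscopically visible change in cell morphology, scored on the cell cultures used for the antiviral tests.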

The test system of data set [9] is Human alphaherpesvirus 2. Nature of the data set: Antiviral activity against Herpes simplex virus 2 G infected in HEL cells assessed as reduction in viral plaque formation. The data set is classed as functional, organism-based. The settings on record: Human alphaherpesvirus 2, strain G. The method in brief:
as §1

Data set [10] deals with Vaccinia virus. The experiment in a line: Antiviral activity against Vaccinia virus infected in HEL cells assessed as reduction in viral plaque formation. The data set is classed as functional, organism-based. As to conditions: Orthopoxvirus vaccinia. The method in brief:
as §2

Data set [11] deals with Human alphaherpesvirus 1. The experiment in a line: Antiviral activity against Herpes simplex virus 1 KOS infected in HEL cells assessed as reduction in viral plaque formation. The data set is classed as functional, organism-based. As to conditions: Human alphaherpesvirus 1, KOS. The method in brief:
as §1

In data set [12] the test system is Human alphaherpesvirus 1. The experiment in a line: Antiviral activity against thymidine kinase-deficient Herpes simplex virus 1 infected in HEL cells assessed as reduction in viral plaque formation. It is filed as functional, organism-based. The settings on record: Human alphaherpesvirus 1, HEL. The gist of the method:
as §1

The structures appear in SMILES notation.

In general, EC50 refers to the midpoint of the concentration-response curve. The CC50 is the concentration giving 50% cytotoxicity. As usually defined, the logP is a log measure of how a compound divides between an organic and an aqueous phase. Read a high logP as higher lipophilicity. With `O=c1[nH]c(=O)n([C@H]2C[C@H](O)[C@@H](CO)O2)cc1C#CC#Cc1ccccc1`, the EC50 in data set [1], in data set [3], in data set [4], in [5] and in data set [6] was over 20 µM each time. The CC50 at 72 h in [2] came to 100 µM. Moreover, the logP in [7] worked out at 0.96. Also, in data set [8], the MCC came out at 100 µM.
Consider `CCCc1ccc(C#CC#Cc2cn([C@H]3C[C@H](O)[C@@H](CO)O3)c(=O)[nH]c2=O)cc1`, for which the EC50 in [1] is over 20 µM; in [3], 2.77 µM; in data set [4], over 20 µM; in data set [5], 14 µM; in data set [6], 3.7 µM. Besides, the CC50 at 72 h in [2] came to 52 µM. The compound also showed a logP in [7] of 2.36. For the same compound, the MCC in data set [8] turned out to be 100 µM.
Turning to `CCCCCCc1ccc(C#CC#Cc2cn([C@H]3C[C@H](O)[C@@H](CO)O3)c(=O)[nH]c2=O)cc1`, the EC50 in data set [1] was over 20 µM; in [3], 6.44 µM; in data set [4], over 20 µM; in [5] it was 9.5 µM; in data set [6], 8.8 µM. Also, the CC50 at 72 h in data set [2] was 35 µM. In data set [7], the log partition coefficient (logP) was 3.7. For the same compound, the MCC in data set [8] worked out at 100 µM.
For `COc1cc(C#CC#Cc2cn([C@H]3C[C@H](O)[C@@H](CO)O3)c(=O)[nH]c2=O)cc(OC)c1`, the EC50 in data set [1] was over 100 µM; in data set [3], 38.1 µM; in data set [4], over 100 µM; in data set [5], over 100 µM; in data set [6] it was 39 µM. Moreover, the CC50 at 72 h in [2] is over 100 µM. Also, in [8], the MCC was over 100 µM.
Turning to `O=c1[nH]c(=O)n([C@H]2C[C@H](O)[C@@H](CO)O2)cc1C#CC#Cc1ccccn1`, the EC50 in data set [1] is 49 µM; in data set [3] it was 2.06 µM; in [4] it was over 4 µM; in [5], 20 µM; in data set [6] it was 5.1 µM. Further, the CC50 at 72 h in data set [2] was 1.5 µM. Moreover, the MCC in data set [8] was over 20 µM.
Consider `Nc1cccc(C#CC#Cc2cn([C@H]3C[C@H](O)[C@@H](CO)O3)c(=O)[nH]c2=O)c1`, for which the EC50 in data set [1], in [4], in [5] and in [6] was over 100 µM in each case. In addition, in [2], the CC50 at 72 h is over 100 µM. In data set [7], the logP worked out at 0.13. Besides, the MCC in data set [8] is over 100 µM.
Consider `Nc1ccc(C#CC#Cc2cn([C@H]3C[C@H](O)[C@@H](CO)O3)c(=O)[nH]c2=O)cc1`, for which the EC50 in data set [1], in data set [4], in data set [5] and in data set [6] was over 100 µM in each case. The CC50 at 72 h in data set [2] was over 100 µM. The same compound had a logP in data set [7] of 0.13. Further, the MCC in [8] is over 100 µM.
On to `O=c1[nH]c(=O)n([C@H]2C[C@H](O)[C@@H](CO)O2)cc1C#CC#Cc1ccc([N+](=O)[O-])cc1`, for which the EC50 in [1], in data set [4], in [5] and in data set [6] was over 20 µM in each case. Besides, the CC50 at 72 h in [2] is 89 µM. In data set [7], this compound gave a logP of 0.9. For the same compound, the MCC in data set [8] amounted to 100 µM.
With `O=c1[nH]c(=O)n([C@H]2C[C@H](O)[C@@H](CO)O2)cc1C#CC#Cc1ccc(OC(F)(F)F)cc1`, the half-maximal effective concentration (EC50) was over 20 µM in data set [1]; 10 µM in data set [9]; 1.08 µM in data set [3]; over 20 µM in data set [4]; over 4 µM in [5]; 0.9 µM in data set [6]. Besides, the EC50 in data set [10] was determined as 20 µM; in [11], 14.5 µM; in data set [12], 14.5 µM. For the same compound, in [2], the CC50 at 72 h turned out to be 55 µM. For the same compound, the logP in [7] came to 2.39. Also, in data set [8], the MCC stood at 100 µM.
On to `Cc1cc(C#CC#Cc2cn([C@H]3C[C@H](O)[C@@H](CO)O3)c(=O)[nH]c2=O)ccc1F`, for which the EC50 in data set [1] was over 20 µM; in data set [3] it was 9.13 µM; in data set [4], over 20 µM; in data set [5], over 20 µM; in [6] it was 14 µM. In addition, in data set [2], the CC50 at 72 h came out at 45 µM. In addition, the MCC in data set [8] came to 100 µM.
As to `CC(O)CC#CC#Cc1cn([C@H]2C[C@H](O)[C@@H](CO)O2)c(=O)[nH]c1=O` (stereo partly drawn), the half-maximal effective concentration (EC50) in data set [1] is over 100 µM; in [3], 12.7 µM; in [4], over 100 µM; in data set [5] it was over 100 µM; in data set [6], 20 µM. Besides, the CC50 at 72 h in [2] worked out at 9.5 µM. Besides, the MCC in [8] was over 100 µM.
On to `O=c1[nH]c(=O)n([C@H]2C[C@H](O)[C@@H](CO)O2)cc1C#CC#CCO`, for which the EC50 in [1] is over 100 µM; in data set [3], 6.24 µM; in data set [4] it was over 100 µM; in data set [5], over 100 µM; in data set [6], 2.1 µM. The CC50 at 72 h in [2] was over 100 µM. Moreover, the logP in data set [7] was -1.45. The MCC in [8] was over 100 µM.
With `O=c1[nH]c(=O)n([C@H]2C[C@H](O)[C@@H](CO)O2)cc1C#CC#CCC1CCCC1`, the EC50 was over 100 µM in data set [1]; 33.7 µM in data set [3]; over 100 µM in [4]; over 100 µM in data set [5]; 42 µM in data set [6]. For the same compound, the CC50 at 72 h in data set [2] amounted to 89 µM. Further, the logP in data set [7] is 1.43. For the same compound, the MCC in [8] was over 100 µM.
On to `O=c1[nH]c(=O)n([C@H]2C[C@H](O)[C@@H](CO)O2)cc1C#CC#CC1CC1`, for which the EC50 in [1], in [4], in data set [5] and in data set [6] was over 100 µM in each case. Also, the CC50 at 72 h in [2] is over 100 µM. For the same compound, the MCC in [8] was over 100 µM.
With `Nc1nc2c(ncn2COCCO)c(=O)[nH]1` [ACYCLOVIR], in data set [2], the CC50 at 72 h is 470 µM. Further, the EC50 in data set [3] was determined as 2.18 µM; in data set [5], 92 µM. Besides, the MCC in data set [8] is over 300 µM.
For the compound `O=c1[nH]c(=O)n([C@H]2C[C@H](O)[C@@H](CO)O2)cc1/C=C/Br` [BRIVUDINE], the CC50 at 72 h in data set [2] was over 100 µM. Besides, the EC50 was determined as 0.0075 µM in data set [3], 74 µM in [5] and 0.0087 µM in data set [6]. Also, the MCC in data set [8] is over 150 µM.
Regarding `Nc1ccn(C[C@@H](CO)OCP(=O)(O)O)c(=O)n1` [CIDOFOVIR], the CC50 at 72 h in data set [2] was 64 µM. Moreover, the EC50 in data set [4] is 1.1 µM. Moreover, the MCC in [8] is over 350 µM.
Take `Nc1nc2c(ncn2COC(CO)CO)c(=O)[nH]1` [GANCICLOVIR]: the EC50 is 7.5 µM in [1] and 7.1 µM in [4]. In addition, the CC50 at 72 h in [2] worked out at 130 µM. Moreover, the MCC in data set [8] is over 350 µM.
